The list is not random: actives were taken first. Their share in the collection is about 3.5%.
MrgX1 agonist – human MrgX1 receptor agonism, primary screen; MrgX1-HEK293 cells, Fluo-4 calcium fluorescence, agonist mode; hits give high values; actives 0.44% (n = 310,000); Q96LB2; B-score at 10 µM; AID 588627;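 active means calcium response B-score plate-corrected fluorescence ratio at least 3 library SD, with starting fluorescence B-score inside 5 SD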
Target sequence (Q96LB2 whole entry, looked up): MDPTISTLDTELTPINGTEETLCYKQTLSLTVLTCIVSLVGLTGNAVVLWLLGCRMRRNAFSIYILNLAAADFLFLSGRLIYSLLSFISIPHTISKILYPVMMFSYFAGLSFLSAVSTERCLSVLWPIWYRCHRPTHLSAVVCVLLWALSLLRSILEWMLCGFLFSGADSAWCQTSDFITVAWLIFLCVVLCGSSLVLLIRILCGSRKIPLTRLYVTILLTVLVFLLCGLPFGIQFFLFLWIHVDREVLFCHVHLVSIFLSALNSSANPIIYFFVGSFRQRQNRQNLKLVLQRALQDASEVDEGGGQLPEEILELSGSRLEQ
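System – MrgX1-expressing HEK293 cells · Incubation – cells plated overnight, dye loaded 0.5 h 37 °C, 0.5 h room temperature · Technique – kinetic Fluo-4 NW fluorescence of intracellular calcium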
MrgX1 antagonist – blocks BAM8-22 activation of human MrgX1 receptor. Q96LB2. MRGX1-HEK293 calcium flux, Fluo-4, BAM8-22 antagonism; hits give low values. B-score at 10 µM. actives 1.3% (n = 310,000);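 active means calcium-response B-score plate-corrected more than 3 library SD below zero, starting fluorescence within 5 deviations, no agonist response on first addition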;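 further: peak minus trough fluorescence over baseline after final BAM8-22 challenge near maximal dose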
RGS4 act – RGS4 potentiation or activation; HEK293 M3R/inducible RGS4, carbachol calcium flux Fluo4; hits give low values; B-score at 10 µM; actives 0.92% (n = 310,000);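 active means B-score of the integrated calcium signal more than 4 SD below the library mean, with starting fluorescence not abnormally high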;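 further: negative B-score means reduced calcium response which marks RGS4 activation or potentiation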
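Assay system: Inducible-RGS4 HEK293 cells carrying M3 receptor | Schedule: Compound preincubation 20 min at room temperature before agonist | Signal: Kinetic calcium fluorescence imaging with Fluo4-AM dye, 2 µM | Read-out basis: B score from integrated fluorescence ratio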
RGS4 inh – human RGS4 inhibition; P49798; HEK293 M3R/RGS4 inducible, Fluo-4 calcium flux; hits give high values; triggered by carbachol at its EC20; B-score at 10 µM; actives 0.45% (n = 310,000); AID 463165;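 active means B-score, a plate-corrected calcium signal, over three deviations above library mean, with baseline fluorescence within five deviations of library mean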;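 further: RGS4 expression induced by doxycycline in cells with stable M3 receptor; B-score is computed from the integrated fluorescence ratio over baseline after carbachol; higher B-score means a larger calcium signal and so more RGS4 inhibition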
Target sequence (P49798 whole entry, looked up): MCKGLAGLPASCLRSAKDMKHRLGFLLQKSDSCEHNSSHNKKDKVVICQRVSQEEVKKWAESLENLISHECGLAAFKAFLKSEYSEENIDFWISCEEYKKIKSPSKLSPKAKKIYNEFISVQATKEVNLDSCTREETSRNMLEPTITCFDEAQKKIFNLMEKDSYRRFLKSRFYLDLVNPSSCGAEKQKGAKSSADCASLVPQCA
MrgX1 PAM – allosterically activates human MrgX1 receptor signaling; MrgX1-HEK293, Fluo-4 calcium flux, FDSS; hits give high values; Q96LB2; actives 0.63% (n = 310,000); B-score at 10 µM;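 active means plate-corrected calcium response at least 3 library SD above typical, normal starting fluorescence, not activating the receptor alone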;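 further: compound read alongside a low EC10 to EC30 dose of BAM8-22 agonist; peak minus trough fluorescence over baseline measured at the second addition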
RGS4 block valid – RGS4 inhibitor validation | calcium response, % at 10 µM | shares compounds with RGS4 inh | HEK293 M3R/RGS4, carbachol calcium Fluo-4 fluorescence; carbachol added at its EC20; 0 = buffer wells, 100 = carbachol control | AID 492999 | actives 65% (n = 1,700);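 active means duplicate-averaged calcium response above the buffer-only control mean plus 5 SD of those controls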;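 further: integrated fluorescence ratio F max minus min over baseline F0; higher response in RGS4-induced cells means RGS4 inhibition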
M3R Ca ctr – non-induced cell nonspecific activity of RGS4 inhibitors | shares compounds with RGS4 inh | activity (percent), % at 10 µM | HEK293 M3R non-induced, carbachol calcium Fluo-4; submaximal (EC20) carbachol stimulus; buffer wells 0%, carbachol control wells 100% | actives 20% (n = 1,900); call rule not given here;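 further: RGS4 induction absent so cells express M3R without RGS4; higher means more calcium signal and flags a non-specific hit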
M3R basal Ca ctr – signal in non-induced cells without carbachol, RGS4 inhibitor counter-screen; shares compounds with RGS4 inh; HEK293 M3R/RGS4 non-induced, Fluo-4 calcium, no carbachol; normalised: buffer wells 0%, carbachol wells 100%; calcium response (agonist-mode artifact), % at 10 µM; actives 22% (n = 1,900); AID 493001;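 active means duplicate-averaged calcium rise in uninduced cells above buffer wells' mean plus 5 SD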
Hits are given with their value.

Results for O=C1Nc2ccccc2N(O)N1c1ccc(Cl)cc1 ?
MrgX1 agonist: inactive; MrgX1 antagonist: inactive; RGS4 act: inactive; RGS4 inh: inactive; MrgX1 PAM: inactive

Results for CCOc1cccc(-c2c(C(=O)N/N=C/c3cccs3)nnn2-c2nonc2N)c1 ?
MrgX1 agonist: inactive; MrgX1 antagonist: inactive; RGS4 act: inactive; RGS4 inh: 5.6; MrgX1 PAM: inactive; RGS4 block valid: 30%; M3R Ca ctr: inactive; M3R basal Ca ctr: inactive

Results for O=C(NC1=NCCS1)c1cc(-c2cccc(Br)c2)nc2ccccc12 ?
MrgX1 agonist: inactive; MrgX1 antagonist: inactive; RGS4 act: inactive; RGS4 inh: inactive; MrgX1 PAM: inactive

What do the screens show for `Cn1c(CCNC(=O)c2ccco2)nc2cc(NC(=O)c3ccccc3)ccc21`?
MrgX1 agonist: inactive; MrgX1 antagonist: inactive; RGS4 act: inactive; RGS4 inh: inactive; MrgX1 PAM: inactive; RGS4 block valid: inactive; M3R Ca ctr: inactive; M3R basal Ca ctr: inactive

How did O=C(CC1C(=O)NCCN1C(=O)Nc1ccccc1)Nc1cc(Cl)cc(Cl)c1 (centres undefined) do in these assays?
MrgX1 agonist: inactive; MrgX1 antagonist: inactive; RGS4 act: inactive; RGS4 inh: 6.1; MrgX1 PAM: inactive; RGS4 block valid: 23%; M3R Ca ctr: inactive; M3R basal Ca ctr: inactive

How did COc1ccc(C2=Nn3c(nnc3C3CCCCC3)SC2)cc1OC do in these assays?
MrgX1 agonist: inactive; MrgX1 antagonist: inactive; RGS4 act: inactive; RGS4 inh: 11; MrgX1 PAM: inactive; RGS4 block valid: 22%; M3R Ca ctr: 49%; M3R basal Ca ctr: inactive

Results for COc1cccc(/C=C2\C(=O)C(=O)c3ccccc32)c1 ?
MrgX1 agonist: 30; MrgX1 antagonist: inactive; RGS4 act: inactive; RGS4 inh: 11; MrgX1 PAM: inactive; RGS4 block valid: 14%; M3R Ca ctr: inactive; M3R basal Ca ctr: 10%

What do the screens show for `NC(=NCc1ccccc1)c1cccc([N+](=O)[O-])c1`?
MrgX1 agonist: inactive; MrgX1 antagonist: inactive; RGS4 act: inactive; RGS4 inh: inactive; MrgX1 PAM: inactive

Results for NC(=O)N/N=C/c1c(Sc2nnnn2-c2ccccc2)nc2ccccn2c1=O ?
MrgX1 agonist: inactive; MrgX1 antagonist: inactive; RGS4 act: inactive; RGS4 inh: 12; MrgX1 PAM: inactive; RGS4 block valid: 11%; M3R Ca ctr: inactive; M3R basal Ca ctr: inactive

How did COc1cc(C2c3c(-c4cc(Cl)c(C)cc4O)n[nH]c3C(=O)N2Cc2cccnc2)ccc1O (centres undefined) do in these assays?
MrgX1 agonist: inactive; MrgX1 antagonist: inactive; RGS4 act: inactive; RGS4 inh: inactive; MrgX1 PAM: inactive; M3R Ca ctr: inactive; M3R basal Ca ctr: inactive

What do the screens show for `COC(=O)c1ccc(N2NC(=O)/C(=C/c3ccc(OC)c(OC)c3)C2=O)cc1`?
MrgX1 agonist: inactive; MrgX1 antagonist: inactive; RGS4 act: inactive; RGS4 inh: 6.18; MrgX1 PAM: inactive; RGS4 block valid: 19.5%; M3R Ca ctr: 40.5%; M3R basal Ca ctr: inactive

What do the screens show for `O=C1CC(c2ccc(O)c(O)c2)Oc2c1ccc(O)c2O` (centres undefined)?
MrgX1 agonist: inactive; MrgX1 antagonist: inactive; MrgX1 PAM: inactive

What do the screens show for `CCn1c(=O)cc(C(=O)OC)sc1=Nc1ccc(F)c(F)c1`?
MrgX1 agonist: inactive; MrgX1 antagonist: inactive; RGS4 act: inactive; RGS4 inh: 13; MrgX1 PAM: inactive; RGS4 block valid: 56%; M3R Ca ctr: 80%; M3R basal Ca ctr: inactive

How did CC1(C)CC(=O)C(C2C3=C(CC(C)(C)CC3=O)Oc3ccccc32)C(=O)C1 (centres undefined) do in these assays?
MrgX1 agonist: inactive; MrgX1 antagonist: inactive; RGS4 act: inactive; RGS4 inh: inactive; MrgX1 PAM: inactive

What do the screens show for `Cn1c(CCNC(=O)c2ccccc2)nc2cc(NC(=O)c3ccco3)ccc21`?
MrgX1 agonist: inactive; MrgX1 antagonist: inactive; RGS4 act: inactive; RGS4 inh: inactive; MrgX1 PAM: inactive; RGS4 block valid: inactive; M3R Ca ctr: inactive; M3R basal Ca ctr: inactive

What do the screens show for `CCOCCCNC(=O)CN1C(=O)COc2ccc(S(=O)(=O)N3CCCC3)cc21`?
MrgX1 agonist: inactive; MrgX1 antagonist: inactive; RGS4 act: inactive; RGS4 inh: inactive; MrgX1 PAM: inactive; M3R Ca ctr: inactive; M3R basal Ca ctr: inactive

Results for COc1ccc(OC)c(S(=O)(=O)N(C)CC(=O)Nc2ccc3c(c2)OCO3)c1 ?
MrgX1 agonist: inactive; MrgX1 antagonist: inactive; RGS4 act: inactive; RGS4 inh: inactive; MrgX1 PAM: inactive

Results for Cc1ccc(C(=O)CC(C(=O)O)n2cnc([N+](=O)[O-])n2)cc1 (centres undefined) ?
MrgX1 agonist: inactive; MrgX1 antagonist: inactive; RGS4 act: inactive; RGS4 inh: 5.6; MrgX1 PAM: inactive; RGS4 block valid: 14%; M3R Ca ctr: inactive; M3R basal Ca ctr: inactive

How did O=[N+]([O-])c1c(NCCCO)cc(Sc2nc3ccccc3s2)c2nonc12 do in these assays?
MrgX1 agonist: inactive; MrgX1 antagonist: inactive; RGS4 act: inactive; RGS4 inh: 4.7; MrgX1 PAM: inactive; RGS4 block valid: 9.5%; M3R Ca ctr: inactive; M3R basal Ca ctr: 150%

What do the screens show for `COC(=O)C1=C(CS(=O)(=O)c2ccc(Cl)cc2)NC(=O)NC1c1ccc(O)c(OC)c1` (centres undefined)?
MrgX1 agonist: inactive; MrgX1 antagonist: inactive; RGS4 act: inactive; RGS4 inh: inactive; MrgX1 PAM: inactive; RGS4 block valid: inactive; M3R Ca ctr: inactive; M3R basal Ca ctr: inactive

How did CCOC(=O)/C(C#N)=C/c1cn(CCC(=O)O)nc1-c1ccc(Cl)cc1 do in these assays?
MrgX1 agonist: inactive; MrgX1 antagonist: inactive; RGS4 act: inactive; RGS4 inh: inactive; MrgX1 PAM: inactive; RGS4 block valid: inactive; M3R Ca ctr: inactive; M3R basal Ca ctr: inactive

What do the screens show for `CCOCCCNC(=O)CN1C(=O)CSc2ccc(S(=O)(=O)N3CCOCC3)cc21`?
MrgX1 agonist: inactive; MrgX1 antagonist: inactive; RGS4 act: inactive; RGS4 inh: inactive; MrgX1 PAM: inactive; RGS4 block valid: inactive; M3R Ca ctr: inactive; M3R basal Ca ctr: inactive

How did COc1cc(C(C(=O)NC2CCCCC2)N(C(=O)Cc2c[nH]c3ccccc23)c2ccccc2C)cc(OC)c1OC (centres undefined) do in these assays?
MrgX1 agonist: inactive; MrgX1 antagonist: inactive; RGS4 act: inactive; RGS4 inh: 4.9; MrgX1 PAM: inactive; RGS4 block valid: 7.5%; M3R Ca ctr: inactive; M3R basal Ca ctr: inactive

Results for CC(=O)C(/C=N/c1cc(-c2ccc(C)cc2)nn1-c1ccccc1)=C(\C)O ?
MrgX1 agonist: inactive; MrgX1 antagonist: inactive; RGS4 act: inactive; RGS4 inh: inactive; MrgX1 PAM: inactive

What do the screens show for `CC(C)(C)c1cc(-n2ccnc2)n2ncc(-c3ccc(Cl)cc3)c2n1`?
MrgX1 agonist: inactive; MrgX1 antagonist: inactive; RGS4 act: inactive; RGS4 inh: 4.7; MrgX1 PAM: inactive; RGS4 block valid: 14%; M3R Ca ctr: inactive; M3R basal Ca ctr: inactive
